viability, Activity and Ratio IC50 data for 24 molecules are collected here from ChEMBL document CHEMBL2331424, “Synthesis and biological evaluation of novel neuroprotective agents for paraquat-induced apoptosis in human neuronal SH-SY5Y cells” (2013).

Assay [1] can be described thus: Neuroprotective activity in human SH-SY5Y cells assessed as cell viability after paraquat-induced toxicity at 10 uM incubated for 2 hrs prior to paraquat challenge measured after 24 hrs by MTT assay (reference value: 62.05 +/- 0.47%).
Assay [2] in a line: Neuroprotective activity in paraquat-stimulated human SH-SY5Y cells assessed as upregulation of SOD expression incubated for 4 hrs prior to paraquat challenge measured after 24 hrs by Western blotting analysis. Format: functional, cell-based. In short, it runs like this:
(§1)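 SH-SY5Y in DMEM/F12 with 10% FBS pre-incubated with compound (0.1-10 μM, 4 h), then paraquat 250 μM. Western blot for caspase-3 and caspase-9 cleavage, Bax, Bcl-2, SOD or GPx, with GAPDH as loading control. HRP secondary antibodies and ECL detection, bands quantified. ≥3 independent experiments in duplicate; ANOVA with Dunnett's test.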
In general terms: A western blot detects proteins with antibodies after separation by electrophoresis.

A short description of assay [3]: Neuroprotective activity in paraquat-stimulated human SH-SY5Y cells assessed as upregulation of Bcl2 expression incubated for 4 hrs prior to paraquat challenge measured after 24 hrs by Western blotting analysis. In kind it is functional, cell-based. The procedure, abridged:
as §1

A short description of assay [4]: Neuroprotective activity in paraquat-stimulated human SH-SY5Y cells assessed as upregulation of GPx expression incubated for 4 hrs prior to paraquat challenge measured after 24 hrs by Western blotting analysis. In kind it is functional, cell-based. In short, it runs like this: as §1
The nature of assay [5]: Neuroprotective activity in paraquat-stimulated human SH-SY5Y cells assessed as downregulation of Bax expression incubated for 4 hrs prior to paraquat challenge measured after 24 hrs by Western blotting analysis. Format: functional, cell-based. In short, it runs like this:
as §1

The subject of assay [6] is SH-SY5Y. In words: Neuroprotective activity in human SH-SY5Y cells assessed as decrease in paraquat-induced intracellular ROS level incubated for 4 hrs prior to paraquat challenge measured after 2 hrs by fluorescence microscopic analysis.
The test system of assay [7] is SH-SY5Y. In words: Neuroprotective activity in human SH-SY5Y cells assessed as decrease in paraquat-induced nuclear morphological changes incubated for 4 hrs prior to paraquat challenge measured after 24 hrs by Hoechst 33342 staining-based fluorescence microscopic analysis.
For assay [8], the system named is SH-SY5Y. Description: Neuroprotective activity in human SH-SY5Y cells assessed as decrease in paraquat-induced proteolytic cleavage of procaspase-3 incubated for 4 hrs prior to paraquat challenge measured after 24 hrs by Western blotting analysis. Format: functional, cell-based. In short, it runs like this: as §1
For assay [9], the system named is SH-SY5Y. In words: Neuroprotective activity in human SH-SY5Y cells assessed as decrease in paraquat-induced proteolytic cleavage of procaspase-9 incubated for 4 hrs prior to paraquat challenge measured after 24 hrs by Western blotting analysis. In kind it is functional, cell-based. In short, it runs like this:
as §1

Assay [10] addresses T1, Prostaglandin G/H synthase 2 (Homo sapiens) (UniProt P35354).
T1 sequence (whole entry): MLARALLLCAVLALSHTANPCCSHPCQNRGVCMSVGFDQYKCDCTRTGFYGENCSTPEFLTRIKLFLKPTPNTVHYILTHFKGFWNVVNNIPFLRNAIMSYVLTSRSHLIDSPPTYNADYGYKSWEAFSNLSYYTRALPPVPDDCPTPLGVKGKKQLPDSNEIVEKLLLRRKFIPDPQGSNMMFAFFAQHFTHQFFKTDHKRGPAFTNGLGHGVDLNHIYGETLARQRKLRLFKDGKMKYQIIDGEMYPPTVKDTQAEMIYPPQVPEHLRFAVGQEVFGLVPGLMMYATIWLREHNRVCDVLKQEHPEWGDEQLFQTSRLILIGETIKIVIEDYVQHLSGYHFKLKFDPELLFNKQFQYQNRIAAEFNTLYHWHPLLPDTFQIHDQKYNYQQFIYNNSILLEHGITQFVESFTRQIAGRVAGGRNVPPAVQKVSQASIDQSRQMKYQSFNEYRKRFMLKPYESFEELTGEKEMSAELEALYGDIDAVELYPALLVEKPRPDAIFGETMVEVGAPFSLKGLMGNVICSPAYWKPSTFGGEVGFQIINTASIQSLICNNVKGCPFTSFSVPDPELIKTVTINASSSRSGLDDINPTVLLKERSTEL
Description: Ratio of resveratrol IC50 to compound IC50 for inhibition of prostaglandin H-2 synthase (unknown origin).

Broadly, the viability is a per cent measure of how many cells are alive, often set against a control.

`COc1ccc(C2C(c3cc(OC)cc(OC)c3)=C(C)c3cc(OC)cc(OC)c32)cc1` (configuration not stated): the viability at 10 µM in [1] was 55.8%. For the molecule `Oc1ccc(CC2=C(c3cc(O)cc(O)c3)C(c3ccc(O)cc3)c3c(O)cc(O)cc32)cc1` (configuration not stated), the Activity entry (in assay [2]; in assay [3]; in assay [4]; in assay [5]; with SH-SY5Y [6]; in the assay with SH-SY5Y [7]) was “Dose-dependent effect” throughout. The Activity result in the assay on SH-SY5Y [8] and with SH-SY5Y [9] was “Dose-dependent effect” throughout. For the same molecule, in assay [1], the viability at 10 µM is 89.6%.

On to `Oc1ccc(/C=C2/c3cc(O)cc(O)c3[C@@H](c3ccc(O)cc3)[C@@H]2c2cc(O)cc(O)c2)cc1` (racemic), for which the viability at 10 µM in assay [1] was found to be 57.9%. In the case of `O=C1c2cc(O)cc(O)c2[C@@H](c2ccccc2)[C@@H]1c1cc(O)cc(O)c1`, the viability at 10 µM in assay [1] amounted to 65%.

Consider `O=C1c2cc(O)cc(O)c2[C@@H](c2ccc(O)cc2)[C@@H]1c1cc(O)cc(O)c1` [ISOPAUCIFLORAL F], for which the viability at 10 µM in [1] turned out to be 58.5%. Same read-out and setting: the same measure for `Oc1ccc([C@@H]2c3c(O)cc(O)cc3[C@H]3[C@H](c4ccc(O)cc4)c4c(O)cc(O)cc4[C@@H]23)cc1` (racemic) [PALLIDOL]: 72.4%; for `COc1ccc(/C=C2\c3cc(OC)cc(OC)c3[C@@H](c3ccccc3)[C@@H]2c2cc(OC)cc(OC)c2)cc1`: 65.3%.

In the case of `Oc1ccc([C@@H]2c3c(O)cc(O)cc3[C@H]3[C@H](c4ccccc4)c4c(O)cc(O)cc4[C@@H]23)cc1`, in [1], the viability at 10 µM came out at 77.2%.

Regarding `COc1ccc([C@@H]2c3c(OC)cc(OC)cc3[C@H]3[C@H](c4ccc(OC)cc4)c4c(OC)cc(OC)cc4[C@@H]23)cc1`, the viability at 10 µM in assay [1] worked out at 63.6%. Same read-out and setting: the same measure for `COc1cc(OC)cc([C@@H]2C(O)c3cc(OC)cc(OC)c3[C@H]2c2ccccc2)c1` (relative stereo): 63.9%; for `COc1ccc(/C=C2/c3cc(OC)cc(OC)c3[C@@H](c3ccc(OC)cc3)[C@@H]2c2cc(OC)cc(OC)c2)cc1`: 62.4%. Same read-out and setting: the same measure for `COc1cc(OC)cc([C@@H]2C(=O)c3cc(OC)cc(OC)c3[C@H]2c2ccccc2)c1` (single isomer, unassigned): 65%.

`COc1ccc(CSC2c3cc(OC)cc(OC)c3[C@@H](c3ccc(OC)cc3)[C@@H]2c2cc(OC)cc(OC)c2)cc1` (some centres not stated): in [1], the viability at 10 µM was found to be 65.2%. `COc1ccc(/C=C2/c3cc(OC)cc(OC)c3[C@@H](c3ccccc3)[C@@H]2c2cc(OC)cc(OC)c2)cc1`: the viability at 10 µM in assay [1] amounted to 64%. Still for that read-out and setting: the figure for `COc1ccc(C2C(c3cc(OC)cc(OC)c3)=Cc3cc(OC)cc(OC)c32)cc1` (configuration not stated) is 58.6%. Turning to `COc1ccc([C@@H]2c3c(OC)cc(OC)cc3C(O)[C@H]2c2cc(OC)cc(OC)c2)cc1` (relative stereo), the viability at 10 µM in assay [1] is 59%. In the case of `C=C1c2cc(OC)cc(OC)c2[C@@H](c2ccc(OC)cc2)[C@@H]1c1cc(OC)cc(OC)c1`, in assay [1], the viability at 10 µM turned out to be 58.2%. For `COc1ccc(CSC2c3cc(OC)cc(OC)c3[C@@H](c3ccccc3)[C@@H]2c2cc(OC)cc(OC)c2)cc1` (some centres not stated), the viability at 10 µM in assay [1] is 60.6%.

On to `COc1ccc([C@@H]2c3c(OC)cc(OC)cc3C(=O)[C@H]2c2cc(OC)cc(OC)c2)cc1` (relative stereo), for which the viability at 10 µM in assay [1] stood at 59.9%.

For `COc1ccc(CC2=C(c3cc(OC)cc(OC)c3)[C@@H](c3ccc(OC)cc3)c3c(OC)cc(OC)cc32)cc1`, the viability at 10 µM in assay [1] stood at 61.4%. Regarding `Oc1ccc(CC2=C(c3cc(O)cc(O)c3)C(c3ccccc3)c3c(O)cc(O)cc32)cc1` (configuration not stated), the viability at 10 µM in [1] was 82.9%. Regarding `Oc1ccc([C@H]2Oc3cc(O)cc4c3[C@@H]2c2cc(O)cc3c2[C@@H](c2cc(O)cc5c2[C@@H]4[C@H](c2ccc(O)cc2)O5)[C@H](c2ccc(O)cc2)O3)cc1`, in assay [10], the Ratio IC50 amounted to 3. As to `Oc1ccc(/C=C/c2cc(O)cc(O)c2)cc1` [RESVERATROL], the viability at 10 µM in assay [1] is 66.3%. Still for that read-out and setting: the same measure for `COc1ccc(/C=C2\c3cc(OC)cc(OC)c3[C@@H](c3ccc(OC)cc3)[C@@H]2c2cc(OC)cc(OC)c2)cc1`: 63.6%.
